Experimental data pooled from the literature.
Each line is one published result; the experiments were not run side by side.
Target: Adenosine receptor A1 (ADORA1, Homo sapiens, UniProt P30542)
Residues used in one study (P30542 1-326): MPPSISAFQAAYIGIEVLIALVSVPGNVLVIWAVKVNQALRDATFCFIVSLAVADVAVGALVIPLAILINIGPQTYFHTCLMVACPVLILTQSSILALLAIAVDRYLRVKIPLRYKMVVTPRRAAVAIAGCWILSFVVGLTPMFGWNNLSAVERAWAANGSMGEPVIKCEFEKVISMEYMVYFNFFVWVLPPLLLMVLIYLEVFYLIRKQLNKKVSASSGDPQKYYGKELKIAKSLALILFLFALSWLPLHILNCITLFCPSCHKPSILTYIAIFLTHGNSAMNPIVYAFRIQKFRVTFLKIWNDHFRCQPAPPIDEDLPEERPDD

CNC(=O)[C@@]12C[C@@H]1[C@@H](n1cnc3c(NCc4cn(-c5ccc(C(=O)NCCCF)cc5)nn4)nc(Cl)nc31)[C@H](O)[C@@H]2O — Ki (ligand displacement, radioligand; cell membranes): 1.38 µM
CC(C)CN1CCCn2c1nc1c2c(=O)n(C)c(=O)n1C — Ki (ligand displacement, radioligand; cell membranes): 1.91 µM
CNC(=O)[C@@]12C[C@@H]1[C@@H](n1cnc3c(NCc4cccc(C#CCCCCc5cn(C67CC8CC(CC(C8)C6)C7)nn5)c4)nc(Cl)nc31)[C@H](O)[C@@H]2O — Ki (ligand displacement, radioligand; cell membranes): 1.72 µM
O[C@@H]1[C@H](O)CO[C@H]1n1cnc2c(NCc3cccc(Br)c3)ncnc21 — Ki (ligand displacement, radioligand; cell membranes): 3.3 µM
CNC(=O)[C@@]12C[C@@H]1[C@@H](n1cnc3c(NCc4cccc(C#CCCCc5cn(-c6ccc(F)c(N)c6)nn5)c4)nc(Cl)nc31)[C@H](O)[C@@H]2O — Ki (ligand displacement, radioligand; cell membranes): 0.64 µM
OC[C@@]12C[C@@H]1[C@@H](n1cnc3c(NC(C4CCCCC4)C4CCCCC4)nc(Cl)nc31)[C@H](O)[C@@H]2O — Ki (ligand displacement, radioligand): 1.9 µM
CNC(=O)[C@@]12C[C@@H]1[C@@H](n1cnc3c(NCCc4ccc(O)c(OC)c4)nc(C#Cc4ccc(Cl)s4)nc31)[C@H](O)[C@@H]2O — Ki (cell-free assay, radioligand): 0.043 µM
C#CCCCCC(=O)NCCNC(=O)COc1ccc(-c2nc3c([nH]2)c(=O)n(CCC)c(=O)n3CCC)cc1 — Ki (ligand displacement, radioligand; cell membranes): 0.107 µM
CCCC[C@H](NC(=O)[C@H](C)c1c(C)[nH]c2ccc(O)cc12)c1ncc(-c2cc3ccccc3nc2OC)[nH]1 — Ki (cell-free assay): 1.59 µM
C=CN1CCCn2c1nc1c2c(=O)n(C)c(=O)n1C — Ki (ligand displacement, radioligand; cell membranes): > 10 µM
COc1cccc(Cn2c(=O)n(CC3CC3)c(=O)c3c2nc2cc(OC)ccn23)c1 — Ki (ligand displacement, radioligand; cell membranes): 0.209 µM
CCNC(=O)[C@H]1O[C@@H](n2cnc3c(N)nc(NN=CC4CCC=CO4)nc32)[C@H](O)[C@@H]1O (stereo partly drawn) — Ki (ligand displacement, radioligand; cell membranes): 0.0346 µM
